ChEMBL document CHEMBL1135612, “Identification of potent and selective small-molecule inhibitors of caspase-3 through the use of extended tethering and structure-based drug design” (J Med Chem, 2002)

Experiments:
Caspase-3 = molecular target: T1, Caspase-3 (Homo sapiens, UniProt P42574); experiment: Inhibitory activity against Caspase-3
T1 sequence (P42574 whole entry): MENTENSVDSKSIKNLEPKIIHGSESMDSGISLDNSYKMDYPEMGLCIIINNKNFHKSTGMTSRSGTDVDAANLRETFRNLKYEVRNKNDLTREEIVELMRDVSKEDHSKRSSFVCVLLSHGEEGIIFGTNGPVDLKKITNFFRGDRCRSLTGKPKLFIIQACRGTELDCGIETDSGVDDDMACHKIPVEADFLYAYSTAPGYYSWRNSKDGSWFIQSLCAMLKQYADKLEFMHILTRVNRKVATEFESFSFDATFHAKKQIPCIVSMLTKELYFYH

Caspase-8 = Caspase-8 (Homo sapiens, UniProt Q14790); experiment: Inhibitory activity against Caspase-8
Sequence of Caspase-8 (Q14790 217-374 limits assumed): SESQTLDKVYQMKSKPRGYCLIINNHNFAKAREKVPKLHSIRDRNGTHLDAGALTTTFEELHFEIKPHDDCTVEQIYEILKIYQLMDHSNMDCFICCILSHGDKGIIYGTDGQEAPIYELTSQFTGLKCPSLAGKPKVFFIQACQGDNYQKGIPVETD
Sequence of Caspase-8 (Q14790 385-479 limits assumed): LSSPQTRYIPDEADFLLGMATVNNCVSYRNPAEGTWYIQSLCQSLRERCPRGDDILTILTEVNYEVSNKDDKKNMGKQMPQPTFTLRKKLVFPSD
How it was run: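 In-house expressed, purified human caspase-8 at 10 nM, final, with 3 µM Ac-IETD-AFC in 100 mM HEPES pH 7.4, 10% sucrose, 0.1% CHAPS, 10 mM DTT. Enzyme was preincubated 30 min at RT with DMSO-titrated compound, and substrate started the reaction. Fluorescence (ex 365/em 495 nm) was read kinetically for 15 min at RT. IC50 came from a four-parameter fit.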

Caspase-4 = molecular target: T2, Caspase-4 (Homo sapiens, UniProt P49662); experiment: Inhibitory activity against Caspase-4
T2 sequence (P49662 whole entry): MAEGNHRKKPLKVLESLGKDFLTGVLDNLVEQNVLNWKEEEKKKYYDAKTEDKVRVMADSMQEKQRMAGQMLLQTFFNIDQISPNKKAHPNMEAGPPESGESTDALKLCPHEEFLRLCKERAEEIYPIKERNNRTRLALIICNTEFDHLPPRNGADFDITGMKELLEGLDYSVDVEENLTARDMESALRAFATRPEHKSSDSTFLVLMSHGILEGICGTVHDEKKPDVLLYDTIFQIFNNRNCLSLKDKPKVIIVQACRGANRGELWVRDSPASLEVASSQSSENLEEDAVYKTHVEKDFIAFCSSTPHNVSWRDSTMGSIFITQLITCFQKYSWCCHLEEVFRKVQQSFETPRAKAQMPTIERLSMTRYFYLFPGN
How it was run: (§1)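 Human recombinant caspase-1 (3 nM; 4 µM Ac-WEHD-AFC), -2 (17 nM; 40 µM Ac-VDVAD-AFC), -4 (60 nM; 30 µM Ac-WEHD-AFC) or -6 (2 nM; 7 µM Ac-VEID-AFC), final concentrations. Buffer: 25 mM HEPES pH 7.4, 0.1% CHAPS, 50 mM KCl, 5 mM β-ME. Enzyme preincubated 30 min RT with compound titrated in DMSO. Substrate starts reaction. AFC kinetics (ex 365/em 495 nm) read 15 min RT. IC50 from four-parameter fit.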

Caspase-6 = molecular target: T3, Caspase-6 (Homo sapiens, UniProt P55212); experiment: Inhibitory activity against Caspase-6; how it was run: as §1
T3 sequence (P55212 whole entry): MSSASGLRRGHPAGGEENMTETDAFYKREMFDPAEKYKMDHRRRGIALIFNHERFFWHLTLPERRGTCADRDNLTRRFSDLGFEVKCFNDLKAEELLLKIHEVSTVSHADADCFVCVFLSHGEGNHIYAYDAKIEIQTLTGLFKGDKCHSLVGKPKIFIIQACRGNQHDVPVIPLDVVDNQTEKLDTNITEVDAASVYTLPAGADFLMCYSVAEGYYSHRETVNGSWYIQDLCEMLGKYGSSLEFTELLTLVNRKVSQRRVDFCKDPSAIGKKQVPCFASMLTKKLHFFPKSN

Caspase-1 = molecular target: T4, Caspase-1 (Homo sapiens, UniProt P29466); experiment: Inhibitory activity against of Caspase-1; how it was run: as §1
T4 sequence (P29466 whole entry): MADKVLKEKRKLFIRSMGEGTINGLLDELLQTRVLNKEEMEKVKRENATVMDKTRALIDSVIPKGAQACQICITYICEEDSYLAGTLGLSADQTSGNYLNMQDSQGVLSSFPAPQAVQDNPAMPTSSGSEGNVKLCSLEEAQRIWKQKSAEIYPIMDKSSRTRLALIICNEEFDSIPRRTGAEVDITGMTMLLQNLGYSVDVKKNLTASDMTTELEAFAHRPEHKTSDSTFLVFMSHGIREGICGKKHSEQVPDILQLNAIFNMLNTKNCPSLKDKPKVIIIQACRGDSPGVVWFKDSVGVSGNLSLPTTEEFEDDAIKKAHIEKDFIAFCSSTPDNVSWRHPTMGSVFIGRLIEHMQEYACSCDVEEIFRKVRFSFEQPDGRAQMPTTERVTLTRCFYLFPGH

Caspase-5 = molecular target: T5, Caspase-5 (Homo sapiens, UniProt P51878); experiment: Inhibitory activity against Caspase-5
T5 sequence (P51878 whole entry): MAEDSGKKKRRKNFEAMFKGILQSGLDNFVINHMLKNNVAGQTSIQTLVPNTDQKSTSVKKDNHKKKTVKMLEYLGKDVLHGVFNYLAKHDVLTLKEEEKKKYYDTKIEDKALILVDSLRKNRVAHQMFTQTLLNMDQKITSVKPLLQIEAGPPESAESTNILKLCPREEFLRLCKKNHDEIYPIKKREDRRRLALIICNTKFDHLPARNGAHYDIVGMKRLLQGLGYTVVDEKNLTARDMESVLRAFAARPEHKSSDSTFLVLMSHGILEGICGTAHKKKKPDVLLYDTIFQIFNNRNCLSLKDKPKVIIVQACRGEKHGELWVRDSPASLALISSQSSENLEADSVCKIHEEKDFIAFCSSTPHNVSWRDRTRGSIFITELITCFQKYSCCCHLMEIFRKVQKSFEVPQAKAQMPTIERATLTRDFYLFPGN
How it was run: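 Recombinant human caspase-5 at 83 nM, final, with 30 µM Ac-WEHD-AFC in 100 mM HEPES pH 7.4, 10% sucrose, 0.1% CHAPS, 200 mM NaCl, 10 mM DTT. Enzyme and DMSO-titrated compound stood together 30 min at RT before substrate addition. Fluorescence (ex 365/em 495 nm) followed kinetically 15 min at RT. IC50 came from a four-parameter curve fit.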

Caspase-7 = molecular target: T6, Caspase-7 (Homo sapiens, UniProt P55210); experiment: Inhibitory activity against Caspase-7
T6 sequence (P55210 whole entry): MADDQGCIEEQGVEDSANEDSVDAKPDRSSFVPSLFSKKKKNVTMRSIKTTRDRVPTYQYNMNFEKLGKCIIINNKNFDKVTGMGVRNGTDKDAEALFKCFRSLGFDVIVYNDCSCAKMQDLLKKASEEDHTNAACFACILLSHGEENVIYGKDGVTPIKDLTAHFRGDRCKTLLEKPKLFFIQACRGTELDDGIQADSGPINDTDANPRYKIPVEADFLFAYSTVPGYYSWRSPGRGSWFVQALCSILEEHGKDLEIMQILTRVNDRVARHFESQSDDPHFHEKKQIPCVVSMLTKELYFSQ
How it was run: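 Caspase-7 assay: 1 nM recombinant human enzyme and 30 µM Ac-DEVD-AFC, final, in 25 mM HEPES pH 7.4, 0.1% CHAPS, 50 mM KCl, 5 mM CaCl2, 5 mM β-ME. Enzyme preincubated 30 min RT with compound titrated in DMSO, then substrate added. Kinetic AFC fluorescence (ex 365/em 495 nm) over 15 min at RT. IC50 by four-parameter fit.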

Caspase-2 = molecular target: T7, Caspase-2 (Homo sapiens, UniProt P42575); experiment: Inhibitory activity against of Caspase-2; how it was run: as §1
T7 sequence (P42575 whole entry): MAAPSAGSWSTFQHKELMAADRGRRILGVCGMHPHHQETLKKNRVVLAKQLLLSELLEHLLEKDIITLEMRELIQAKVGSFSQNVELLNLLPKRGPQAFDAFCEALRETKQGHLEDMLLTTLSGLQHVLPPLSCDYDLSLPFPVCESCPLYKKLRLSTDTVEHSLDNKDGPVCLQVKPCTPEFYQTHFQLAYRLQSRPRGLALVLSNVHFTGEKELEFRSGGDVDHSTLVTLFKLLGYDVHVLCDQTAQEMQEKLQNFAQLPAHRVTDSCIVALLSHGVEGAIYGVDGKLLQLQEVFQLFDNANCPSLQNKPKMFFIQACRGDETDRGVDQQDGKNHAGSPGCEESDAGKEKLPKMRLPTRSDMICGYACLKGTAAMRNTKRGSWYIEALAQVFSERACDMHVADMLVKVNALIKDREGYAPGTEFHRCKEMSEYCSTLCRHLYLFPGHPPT

Compound	Ki (Caspase-3) [µM]	Ki (Caspase-8) [µM]	Ki (Caspase-4) [µM]	Ki (Caspase-6) [µM]	Ki (Caspase-1) [µM]	Ki (Caspase-5) [µM]	Ki (Caspase-7) [µM]	Ki (Caspase-2) [µM]
CN(Cc1ccc(O)c(C(=O)O)c1)Cc1ccc(C(=O)N[C@@H](CC(=O)O)C(=O)CSCc2ccccc2Cl)s1	0.09	4	96	22	12	98	0.19	30
O=C[C@H](CC(=O)O)NC(=O)c1ccc(CNS(=O)(=O)c2ccc(O)c(C(=O)O)c2)cc1	0.2	0.15	21	1	0.16	12	0.47	9
O=C[C@H](CC(=O)O)NC(=O)c1ccc(CNS(=O)(=O)c2ccc(O)c(C(=O)O)c2)s1	0.12	0.05	38	0.54	1.9	24	0.12	21

The next compounds have a lower Ki (Caspase-3) than those just listed; values first:

Ki (Caspase-3) [µM]	Ki (Caspase-8) [µM]	Ki (Caspase-4) [µM]	Ki (Caspase-6) [µM]	Ki (Caspase-1) [µM]	Ki (Caspase-5) [µM]	Ki (Caspase-7) [µM]	Ki (Caspase-2) [µM]	Compound
0.03	19	13	2.3	8.3	23	0.09	16	O=C(O)C[C@H](NC(=O)c1cnc(CNS(=O)(=O)c2ccc(O)c(C(=O)O)c2)s1)C(=O)CSCc1ccccc1Cl
0.05	0.88	92	1.4		22	0.13	0.96	O=C[C@H](CC(=O)O)NC(=O)c1ccc(CNS(=O)(=O)c2ccc(O)c(C(=O)O)c2)nc1
0.02	0.33	> 100	9.7	3.2	63	0.13	64	O=C(O)C[C@H](NC(=O)c1ccc(CNS(=O)(=O)c2ccc(O)c(C(=O)O)c2)s1)C(=O)CSCc1ccccc1Cl
0.04	0.71	27	2.4	2.7	36	0.94	37	Cc1cc(CNS(=O)(=O)c2ccc(O)c(C(=O)O)c2)sc1C(=O)N[C@@H](CC(=O)O)C(=O)CSCc1ccccc1Cl
0.02	28	22	0.19	25	32	0.09	30	O=C(O)C[C@H](NC(=O)c1cnc(CNS(=O)(=O)c2ccc(O)c(C(=O)O)c2)nc1)C(=O)CSCc1ccccc1Cl
